Reference: ChEMBL document CHEMBL5223168, “Using Imidazo[2,1-b][1,3,4]thiadiazol Skeleton to Design and Synthesize Novel MNK Inhibitors” (ACS Med Chem Lett, 2023)
Calls of active or inactive are those of the source. No cut-off for these calls is given here.

How the values were obtained:
[1] = AUC (0-t) in mouse at 25 mg/kg, iv and measured upto 24 hrs; type: ADME, organism-based; design: time < 24 hrs, dose 25 mg/kg, route iv; settings: in vivo
[2] = Apparent volume of distribution in mouse at 50 mg/kg, po and measured upto 24 hrs; type: ADME, organism-based; settings: in vivo
[3] = molecular target: Mitogen-activated protein kinase 9 (Homo sapiens) (UniProt P45984); assay: Inhibition of JNK2 (unknown origin) at 3 uM in presence of ATP by kinase assay
A549 [4] = assay: Induction of cell cycle arrest in human A549 cells assessed as accumulation of cells at S phase at 5 uM incubated for 20 hrs by propidium iodide staining based flow cytometry (Rvb=13.6%); type: functional
A549 [5] = assay: Antiproliferative activity against human A549 cells assessed as reduction in cell viability at 5 uM incubated upto 6 days by trypan blue assay; type: functional, cell-based; settings: time <= 6.0 day
Method in brief: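 A549 or MDA-MB-231 cells cultured with 5 μM compound for up to 6 days; cell number counted over time; p-eIF4E followed by immunoblot up to 96 h.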

[6] = Half life in mouse at 25 mg/kg, iv and measured upto 24 hrs; type: ADME, organism-based; settings: in vivo
MDA-MB-231 = assay: Induction of cell cycle arrest in human MDA-MB-231 cells assessed as decrease in cyclin D3 level at 5 uM incubated for 24 hrs by Western blot analysis; type: functional, cell-based
Method in brief: (§1)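 A549 and MDA-MB-231 cells treated 24 h with 5 μM; lysates resolved by SDS-PAGE and immunoblotted for cyclin B1, cyclin D3 and MMP-3.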

A549 [7] = assay: Induction of cell cycle arrest in human A549 cells assessed as decrease in cyclin B1 level at 5 uM incubated for 24 hrs by Western blot analysis; type: functional, cell-based; method in brief: as §1
mTORC1 (Homo sapiens) = mTORC1 (Homo sapiens) (UniProt P42345+Q8N122+Q9BVC4); assay: Inhibition of mTORC1 in human LNCaP C4-2B cells assessed as inhibition of phosphorylation of rpS6 at Ser240/244 at 5 uM incubated for 2 hrs by Western blot analysis; type: cell-based
Method in brief: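 C4-2B prostate cancer cells treated with inhibitor; lysates probed by Western blot for p-eIF4E, p-S6K (Thr389), p-rpS6 (Ser240/244) and p-AKT (Ser473).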

Chain of Mitogen-activated protein kinase 9 (Homo sapiens) (P45984 whole entry, looked up): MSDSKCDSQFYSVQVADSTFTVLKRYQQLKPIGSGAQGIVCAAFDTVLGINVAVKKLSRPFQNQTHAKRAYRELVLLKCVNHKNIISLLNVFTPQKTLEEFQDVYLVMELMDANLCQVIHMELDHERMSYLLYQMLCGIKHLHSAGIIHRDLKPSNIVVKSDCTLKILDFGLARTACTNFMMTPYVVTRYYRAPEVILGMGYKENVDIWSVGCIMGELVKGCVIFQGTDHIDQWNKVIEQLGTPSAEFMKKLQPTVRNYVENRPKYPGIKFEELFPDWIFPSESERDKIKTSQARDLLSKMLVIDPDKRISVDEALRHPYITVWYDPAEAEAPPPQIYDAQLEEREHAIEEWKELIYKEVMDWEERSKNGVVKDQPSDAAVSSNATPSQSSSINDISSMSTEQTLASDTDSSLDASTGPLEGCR
Chain of mTORC1 (Homo sapiens) (Q8N122 whole entry, looked up, other chains not shown): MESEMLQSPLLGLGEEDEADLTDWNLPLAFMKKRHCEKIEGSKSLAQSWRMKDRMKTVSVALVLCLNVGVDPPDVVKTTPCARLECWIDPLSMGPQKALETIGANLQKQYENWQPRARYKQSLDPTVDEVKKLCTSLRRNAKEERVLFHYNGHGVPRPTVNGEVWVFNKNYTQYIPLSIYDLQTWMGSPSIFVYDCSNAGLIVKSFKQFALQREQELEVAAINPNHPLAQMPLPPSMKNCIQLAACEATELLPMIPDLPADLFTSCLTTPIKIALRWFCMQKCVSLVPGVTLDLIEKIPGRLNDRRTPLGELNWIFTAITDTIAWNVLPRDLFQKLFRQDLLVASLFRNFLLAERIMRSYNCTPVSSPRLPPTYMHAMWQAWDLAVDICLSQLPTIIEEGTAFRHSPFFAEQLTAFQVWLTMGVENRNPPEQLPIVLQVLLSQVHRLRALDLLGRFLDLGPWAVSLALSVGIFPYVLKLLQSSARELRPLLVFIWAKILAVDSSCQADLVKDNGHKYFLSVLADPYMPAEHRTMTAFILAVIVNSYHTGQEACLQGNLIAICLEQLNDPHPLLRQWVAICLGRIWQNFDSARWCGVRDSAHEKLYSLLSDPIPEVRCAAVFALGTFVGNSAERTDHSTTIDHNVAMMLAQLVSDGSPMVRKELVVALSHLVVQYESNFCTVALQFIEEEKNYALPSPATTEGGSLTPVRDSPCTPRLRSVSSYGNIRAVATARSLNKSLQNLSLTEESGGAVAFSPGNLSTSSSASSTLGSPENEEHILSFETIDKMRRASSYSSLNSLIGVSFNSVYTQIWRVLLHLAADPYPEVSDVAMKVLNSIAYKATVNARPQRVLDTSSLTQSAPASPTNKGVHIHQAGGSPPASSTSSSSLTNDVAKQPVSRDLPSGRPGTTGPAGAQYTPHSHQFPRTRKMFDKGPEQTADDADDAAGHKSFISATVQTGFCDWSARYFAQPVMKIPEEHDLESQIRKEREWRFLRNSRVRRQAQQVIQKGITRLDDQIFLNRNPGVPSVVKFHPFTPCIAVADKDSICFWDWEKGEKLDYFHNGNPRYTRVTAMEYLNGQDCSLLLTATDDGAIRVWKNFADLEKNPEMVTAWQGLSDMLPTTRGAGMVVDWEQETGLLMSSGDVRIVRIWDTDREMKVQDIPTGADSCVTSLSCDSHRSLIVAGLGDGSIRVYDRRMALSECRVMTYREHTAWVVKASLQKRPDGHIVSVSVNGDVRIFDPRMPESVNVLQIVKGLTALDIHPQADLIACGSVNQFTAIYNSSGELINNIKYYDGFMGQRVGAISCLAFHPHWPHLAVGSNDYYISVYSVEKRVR
Chain of mTORC1 (Homo sapiens) (Q9BVC4 whole entry, looked up, other chains not shown): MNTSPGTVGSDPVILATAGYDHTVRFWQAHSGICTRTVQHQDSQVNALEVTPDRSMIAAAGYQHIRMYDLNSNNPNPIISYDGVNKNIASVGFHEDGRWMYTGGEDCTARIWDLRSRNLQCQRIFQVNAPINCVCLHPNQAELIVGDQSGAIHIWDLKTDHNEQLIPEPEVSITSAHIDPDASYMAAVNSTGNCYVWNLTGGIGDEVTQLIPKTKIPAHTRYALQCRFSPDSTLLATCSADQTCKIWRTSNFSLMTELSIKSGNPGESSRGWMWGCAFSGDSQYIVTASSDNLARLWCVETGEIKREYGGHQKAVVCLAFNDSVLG

**Q.** What does the source list for `CN1CCN(C(=O)c2ccc(-c3nn4c(-c5ccc(C#N)cc5)cnc4s3)cc2)CC1`?
**A.** AUC(0-t) at 24 h [1]: 80900 ng·h/mL; Vz [2]: 3.155 L/kg; inhibition [3]: Active; Activity (A549 [4]): 3.3%; Activity (A549 [5]): Active; half-life [6]: 3.4 h; Activity (MDA-MB-231): Active; Activity (A549 [7]): Active; inhibition (mTORC1 (Homo sapiens)): inactive
